Test [1] relates to HeLa. Put plainly: Induction of apoptosis in human HeLa cells assessed activation of caspase 2 at 10 to 100 nM after 24 hrs by Western blot analysis. A general note: In western blotting, separated proteins are transferred to a membrane and probed.
Test [2] deals with Jurkat. Put plainly: Induction of apoptosis in human Jurkat cells assessed as multinucleation at 100 uM after 24 to 48 hrs using Giemsa's staining by microscopic analysis. The test is classed as functional, cell-based. Summed up: (§1)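 Giemsa staining, then light-microscope examination of cell morphology. HeLa and Jurkat cells were exposed to compound for 24 and 48 h. Magnification 60×.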

Test [3] has as its system Jurkat. Put plainly: Antiproliferative activity against human Jurkat cells assessed as growth inhibition after 72 hrs by MTT assay. Type of test: functional, cell-based.
The subject of test [4] is HeLa. The test is described as follows: Induction of cell cycle arrest at G2/M phase in human HeLa cells assessed as decrease in Cdc25C expression at 100 nM after 48 hrs by Western blot analysis. The test is classed as functional, cell-based. Summed up: (§2)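 Immunoblot of HeLa lysates after 24 or 48 h of compound treatment at the indicated concentrations. Probed for cyclin B1, p-Cdc2 Y15 and Cdc25c. Slower-migrating Cdc25c bands were taken as a change in phosphorylation.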

Test [5] has as its system HeLa. The test is described as follows: Induction of apoptosis in human HeLa cells assessed as increase in cell viability at 100 nM after 48 hrs by flow cytometry in presence of pan-caspase inhibitor z-VAD.fmk. Type of test: functional, cell-based. The method, boiled down: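 HeLa incubated 48 h with compound at 100 nM with or without z-VAD.fmk (100 μM); viability measured, mean ± SEM of three independent experiments.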

Test [6] concerns HeLa. The test is described as follows: Induction of apoptosis in human HeLa cells assessed as no change in mitochondrial potential at 100 nM after 48 hrs using JC-1 staining by flow cytometry. The test is classed as functional, cell-based.
Test [7] has as its system HeLa. Put plainly: Induction of morphological changes in human HeLa cells assessed as appearance of giant interphase with multiple nuclei of different sizes at 10 nM after 24 hrs using phalloidintetramethylrhodamine B isothiocyanate staining by microscopy. The test is classed as functional, cell-based. The method, boiled down: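 HeLa cells were incubated with compound for 24 h. F-actin was stained with a phalloidin–tetramethylrhodamine B isothiocyanate conjugate and nuclei were counterstained with DAPI. Cells were then examined by fluorescence microscopy.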

Test [8] relates to HeLa. Put plainly: Induction of apoptosis in human HeLa cells assessed as reduction in p53 expression at […] after 48 hrs by Western blot analysis. Type of test: functional, cell-based. The method, boiled down:
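Western blot of HeLa whole-cell lysates, separated by SDS-PAGE and probed with antibodies to p-γH2AX Ser139, p53 and p21waf/cip1. Cells were treated at the indicated concentrations for 24 or 48 h.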

Test [9] concerns HeLa. Put plainly: Induction of cell cycle arrest at G2/M phase in human HeLa cells assessed as increase in cyclin B1 expression after 24 to 48 hrs by Western blot analysis. Type of test: functional, cell-based. Summed up: as §2
Test [10] deals with HeLa. Put plainly: Induction of apoptosis in human HeLa cells assessed as DNA condensation at 100 uM after 24 to 48 hrs using Giemsa's staining by microscopic analysis. The test is classed as functional, cell-based. Summed up:
(§3)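 HeLa treated 48 h, Giemsa stained and examined by light microscopy at 60× magnification.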

Test [11] concerns HeLa. The test is described as follows: Induction of apoptosis in human HeLa cells assessed as multinucleation at 100 uM after 24 to 48 hrs using Giemsa's staining by microscopic analysis. Type of test: functional, cell-based. The method, boiled down:
as §1

For test [12], the system named is HeLa. Put plainly: Induction of apoptosis in human HeLa cells assessed as abnormal mitotic figures at 100 uM after 24 to 48 hrs using Giemsa's staining by microscopic analysis. The test is classed as functional, cell-based. The method, boiled down: as §3
Test [13] has as its system A549. Put plainly: Antiproliferative activity against human A549 cells assessed as growth inhibition after 72 hrs by MTT assay. The test is classed as functional, cell-based. The conditions noted are these: A549, 72 h.
The species entered for test [14] is Bos taurus. Put plainly: Displacement of [3H]colchicine from bovine brain tubulin at 5 uM. Summed up:
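[3H]colchicine binding inhibition with tubulin at 1 μM, [3H]colchicine at 5 μM and test compound at 5 μM.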
(In general: In a radioligand displacement assay an active substance lowers the binding of a labelled ligand.)

For test [15], the system named is HeLa. The test is described as follows: Induction of apoptosis in human HeLa cells assessed as increase in propidium iodide-positive cells after 48 hrs by annexin-V-FITC and propidium iodide staining based flow cytometry. The test is classed as functional, cell-based. Summed up: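 Biparametric flow cytometry after annexin-V immunolabelling plus propidium iodide, separating live, early apoptotic, late apoptotic and necrotic cells; HeLa incubated for 24 or 48 h.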
In general terms: In flow cytometry, cells or beads pass a laser one at a time.

In test [16] the test system is HeLa. Put plainly: Induction of apoptosis in human HeLa cells assessed as formation of large cells at 10 uM after 24 to 48 hrs using Giemsa's staining by microscopic analysis. Type of test: functional, cell-based. The method, boiled down:
as §3

A short description of test [17]: Inhibition of bovine brain tubulin polymerization after 20 mins by turbidimetric analysis. Details: species or system Bos taurus. Summed up:
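Purified tubulin at 10 μM was used for the assembly (polymerization) inhibition assay. IC50 is the concentration inhibiting assembly.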

For test [18], the system named is HeLa. The test is described as follows: Induction of apoptosis in human HeLa cells assessed as cleavage of PARP at 10 to 100 nM by Western blotting. The conditions noted are these: TDE = time-dependent effect.
Test [19] concerns Jurkat. Put plainly: Induction of apoptosis in human Jurkat cells assessed as abnormal mitotic figures at 100 uM after 24 to 48 hrs using Giemsa's staining by microscopic analysis. Type of test: functional, cell-based. The method, boiled down:
as §1

Activity calls are given as the source filed them. The rule behind the calls is not given here.

For orientation: IC50 means the midpoint of a concentration-inhibition curve. A word on the inhibition: it is the relative decrease from the control value, in per cent. The low end stands for a response near the control, the high end for a response far below the control. Consider `CCOc1ccc(-c2sc(N)nc2-c2cc(OC)c(OC)c(OC)c2)cc1`, for which the outcome in test [1], in [2], in [4], in [7], in test [8] and in [10] was Active. Besides, the outcome in test [11], in [12], in test [15], in test [16] and in test [19] was Active. Also, the IC50 was found to be 0.14 nM in test [3], 0.09 nM in [13] and 610 nM in test [17]. For the same compound, the outcome in test [5] and in test [6] was inactive. In addition, the Activity entry in test [9] was “Dose-dependent effect”; in test [18], “tde”. The compound also had an inhibition in test [14] of 95%.

The record behind these values is ChEMBL document CHEMBL1799956, “Convergent synthesis and biological evaluation of 2-amino-4-(3',4',5'-trimethoxyphenyl)-5-aryl thiazoles as microtubule targeting agents” (J Med Chem, 2011).
